Measurements taken from ChEMBL document CHEMBL1136357, “2-arylaminothiazoles as high-affinity corticotropin-releasing factor 1 receptor (CRF1R) antagonists: synthesis, binding studies and behavioral efficacy” (Bioorg Med Chem Lett, 2003).

Legend:
[1] = target: T1, Corticotropin-releasing factor receptor 1 (Homo sapiens, UniProt P34998); experiment: Binding affinity by displacement of [125I]Tyr-o-CRF from human corticotropin releasing factor receptor 1 expressed in IMR-32 human neuroblastoma cell.
T1 sequence (P34998 whole entry): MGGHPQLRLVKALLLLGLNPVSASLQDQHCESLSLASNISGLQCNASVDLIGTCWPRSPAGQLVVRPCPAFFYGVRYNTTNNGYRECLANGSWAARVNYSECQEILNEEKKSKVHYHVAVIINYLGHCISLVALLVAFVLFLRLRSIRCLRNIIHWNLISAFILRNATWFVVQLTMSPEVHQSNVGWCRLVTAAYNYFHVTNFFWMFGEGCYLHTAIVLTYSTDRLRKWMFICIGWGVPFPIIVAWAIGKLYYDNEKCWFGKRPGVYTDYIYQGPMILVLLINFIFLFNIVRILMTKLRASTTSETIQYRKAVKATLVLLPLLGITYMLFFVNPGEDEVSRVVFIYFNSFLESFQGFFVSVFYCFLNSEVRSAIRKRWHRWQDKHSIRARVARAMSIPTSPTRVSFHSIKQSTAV

[2] = Oral bioavailability in rat after […]; format: ADME, organism-based; conditions: in vivo
[3] = Oral bioavailability in rat after peroral administration at 10 mg/kg; format: ADME, organism-based; conditions: in vivo
Summary of the method: (§1)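 Rats were given the HCl salt at 10 mg/kg orally, and at 5 mg/kg intravenously in the same study. […] Half-life, clearance, volume of distribution and oral bioavailability (F) were derived from the same study.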

[4] = test system: IMR-32; experiment: Compound was tested for its ability to inhibit CRF stimulatedcAMP production in IMR-32 cells.; format: functional, Homo sapiens
[5] = Plasma clearance in rat after intravenous administration at 5 mg/kg concentration
[6] = Ratio in brain to that of rat plasma for 2 hr after […]; format: ADME, organism-based; set-up: route oral; conditions: po, read-out: B/P
[7] = test system: Rattus norvegicus; experiment: Area under curve in rat plasma for 0-4 hr after peroral administration at 10 mg/kg; format: ADME, organism-based; set-up: time < 4 hr, dose 10 mg/kg, route oral; conditions: in vivo, po; summary of the method: as §1
[8] = Plasma clearance in rat after peroral administration at 10 mg/kg concentration; format: ADME, organism-based; summary of the method: as §1
[9] = Ratio in brain to that of rat plasma for 2 hr after peroral administration at 10 mg/kg; format: ADME, organism-based; set-up: dose 10 mg/kg, route oral; conditions: po, read-out: B/P; summary of the method: as §1
[10] = Half-life in rat after intravenous administration at 5 mg/kg concentration; conditions: in vivo
[11] = Half-life in rat after peroral administration at 10 mg/kg concentration; format: ADME, organism-based; conditions: in vivo; summary of the method: as §1
[12] = test system: Rattus norvegicus; experiment: Volume distribution in rat after peroral administration at 10 mg/kg; format: ADME, organism-based; set-up: dose 10 mg/kg, route oral; conditions: in vivo, po; summary of the method: as §1
[13] = test system: Rattus norvegicus; experiment: Area under curve in rat plasma for 0-4 hr after peroral administration at 10 mg/kg; conditions: in vivo, po
[14] = test system: Rattus norvegicus; experiment: Volume distribution in rat after intravenous administration at 5 mg/kg; conditions: in vivo

Row | SMILES | Ki [1] | further results
1 | CCCN(Cc1sc(Nc2c(Cl)cc(Cl)cc2Cl)nc1C(F)(F)F)CC1CC1 |  | bioavailability [2]: 9%; bioavailability [3]: 9%; Inhibition [4]: 90%; clearance [5]: 16 mL/min/kg; Kp at 2 h [6]: 2; AUC [7]: 1730 ng·h/mL; CL/F [8]: 16 mL/min/kg; Kp at 2 h [9]: 2; half-life [10]: 7.6 h; half-life [11]: 7.6 h; Vd [12]: 1.1 L/kg; AUC [13]: 1730 ng·h/mL; Vd [14]: 1.1 L/kg
2 | COCCN(CCOC)C(=O)c1sc(Nc2c(Cl)cc(Cl)cc2Cl)nc1C | 51000 nM | 
3 | CCCN(Cc1sc(Nc2c(C)cc(Cl)cc2Cl)nc1C(F)(F)F)CC1CC1 | 16 nM | 
4 | CCCN(Cc1sc(Nc2c(C)cc(C)cc2Cl)nc1C(F)(F)F)CC1CC1 | 23 nM | 
5 | CCCN(Cc1sc(Nc2c(Cl)cc(C(F)(F)F)cc2Cl)nc1C(F)(F)F)CC1CC1 | 28 nM | 
6 | CCCN(Cc1sc(N(CC)c2ccc(C(C)C)cc2Br)nc1C(F)(F)F)CC1CC1 | 56 nM | 
7 | CCN(CC)C(=O)c1sc(Nc2c(Cl)cc(Cl)cc2Cl)nc1C | 5000 nM | 
8 | CCCN(Cc1sc(N(CC)c2c(C)cc(C)cc2Cl)nc1C(F)(F)F)CC1CC1 | 67 nM | 
9 | CCCN(Cc1sc(Nc2c(C)cc(Cl)cc2C)nc1C(F)(F)F)CC1CC1 | 73 nM | 
10 | CCCN(Cc1sc(Nc2c(CC)cccc2CC)nc1C(F)(F)F)CC1CC1 | > 40000 nM | 
11 | CCCN(CC1CC1)c1nc(C)nc(Nc2c(Cl)cc(Cl)cc2Cl)c1Cl | 20 nM | 

Continued by falling Ki [1], values first:

Row | Ki [1] | SMILES | further results
12 | 31000 nM | CCCN(CC1CC1)C(=O)c1sc(Nc2c(Cl)cc(Cl)cc2Cl)nc1C(F)(F)F | 
13 | 16000 nM | CCN(CCOC)C(=O)c1sc(Nc2c(Cl)cc(Cl)cc2Cl)nc1C | 
14 | 11000 nM | CCCN(CC1CC1)C(=O)c1sc(Nc2c(Cl)cc(Cl)cc2Cl)nc1CC | 
15 | 5100 nM | CCCN(Cc1sc(Nc2ccc(OC)cc2OC)nc1C(F)(F)F)CC1CC1 | 
16 | 2900 nM | CCCN(Cc1sc(Nc2ccc(C(C)C)cc2Br)nc1C(F)(F)F)CC1CC1 | 
17 | 820 nM | CCCN(CCC)C(=O)c1sc(Nc2c(Cl)cc(Cl)cc2Cl)nc1C | 
18 | 360 nM | CCCN(CC1CC1)C(=O)c1sc(Nc2c(Cl)cc(Cl)cc2Cl)nc1C | 
19 | 100 nM | CCCN(Cc1sc(N(C)c2c(C)cc(C)cc2Cl)nc1C(F)(F)F)CC1CC1 | 
20 | 60 nM | CCCN(Cc1sc(Nc2c(C)cc(C)cc2C)nc1C(F)(F)F)CC1CC1 | 
21 | 28 nM | CCCN(Cc1sc(Nc2c(Br)cc(C)cc2Br)nc1C(F)(F)F)CC1CC1 | 
22 | 21 nM | CCCN(Cc1sc(Nc2c(C)cc(C)cc2Br)nc1C(F)(F)F)CC1CC1 | 
23 | 7.8 nM | CCCN(Cc1sc(Nc2c(Br)cc(Br)cc2Br)nc1C(F)(F)F)CC1CC1 | 
